Fewer inactive variants are shown than the library holds.
B1: tRNA (parent)
chain: GUUCCGUUGGCGUAAUGGUAACGCGUCUCCCUCCUAAGGAGAAGACUGCGGGUUCGAGUCCCGUACGGAACG

Variants of: B1
Experiment: yeast fitness relative to wild type (ratio to wild type); higher = fitter; tRNA-Arg(CCU), competitive growth, 37 C, YPD
Procedure, shortened: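 Variants of the tRNA-Arg(CCU) gene were chemically synthesised with a 3% per-site mutation rate across 69 sites and placed at the native genomic locus in Saccharomyces cerevisiae. Six parallel replicates of the pooled strains were competed in YPD at 37°C for 24 hours, and gene amplicons from the start and end populations were read by 100-nucleotide paired-end sequencing. Darwinian fitness relative to wild type was derived from changes in genotype frequencies. Genotypes required ≥ 100 starting reads, and estimates < 0.5 were set to 0.5.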

Question: With GUUCCGUUGGCGUAAUGGUAAUGCGUCUCUCUUCUAAGGAGAAGACAGCGGGUUCGAAUCCCGUCCGGAACG as the variant, how does the yeast fitness read?
Answer: ≤ 0.5

Question: For GUUCCGUUGGCGUAAUGGUAAUGCGUCUCCCUCCUAAGGGGAAGACUGCGGGUUCGAGUCCCCUACGGAACG, which yeast fitness is on record?
Answer: 0.531

Question: Which yeast fitness does the source give for GUUCCGUUGGCGUAAUGGUAAUGCGUCUCCCUCCUAAGGAGGAGCCUGCGGGUUGGAGUCCCGGACGGAACG here?
Answer: ≤ 0.5

Question: Which yeast fitness does the source give for GUUCCGUUGGCGUAAUGGUAAUGCGUCUCACUCCUAAGGAGAAGACUGAGGGUUAGAGUCCUGUAUGGAACG here?
Answer: 0.667

Question: Which yeast fitness does the source give for GUUCCGUUGGCGUAAUGGUAAUGCGUCUCCCUCCUAAGGGGAAGAUUGCGGGUUCGAGUCCCAUACGGAACG here?
Answer: ≤ 0.5

Question: With GUUCCGUUGGCGUAAUGGUAAUGCGUCUCCCUCCUAAGGAGAUGACUGCGGGUUGGAGUCCCGUACGGAACG as the variant, how does the yeast fitness read?
Answer: 0.595

Question: With GUUCCGUUGGCGUAAUGGUAAUGCGUCUCCAUCCUAAGGAGAAGACUGCGGGUUCGAGUCCCGUACGGAACG as the variant, how does the yeast fitness read?
Answer: 0.762

Question: With GUUCCGUUGGCGUAAUGGUAAUGCGUCUCCCUCCUAAGGAGAAGACUGCGGGUUCGGGUCCCGUACGGAACG as the variant, how does the yeast fitness read?
Answer: 0.775

Question: For GUUCCGUUGGCGUAAUGGUAAUGCGUCUCCCUCCUAAGGAGAAGACUGCGGGUUCGUGUCCCGUACGGAACG, which yeast fitness is on record?
Answer: 0.617

Question: Which yeast fitness does the source give for GUUCCGUUGGCGUAAUGGUAAUGCGUCUCCCUCCUAAGGAGAAGACUGCGGGUUCGCGUCCCGUACGGAACG here?
Answer: 0.661

Question: For GUUCCGUUGGCGUAAUGGUAAUGUGACUCCCUCCUAAGGAGAAGACCGCGGGUUCGAGUCCCGUACGGAACG, which yeast fitness is on record?
Answer: ≤ 0.5

Question: For GUUCCGUUGGCGUAAUGGUAAUGCGUGGCCCGCCUAAGGAGAAGGCUGCGGGUUCGAGUCCCGUACGGAACG, which yeast fitness is on record?
Answer: ≤ 0.5

Question: Which yeast fitness does the source give for GUUCCGUUGGCGUAAUGGUAAUGCGUCUCCCUCCUAAGGAGAAGCCUGCAGGUUCGAGUCCCGUACCGCACG here?
Answer: ≤ 0.5

Question: Which yeast fitness does the source give for GUUCCGUUGGCGUAAUGGUAAUGCGUCUCUCUCCUAGGGAGAAGACUGCGGGUUCGAGUCCCGUAUGGAACG here?
Answer: ≤ 0.5

Question: With GUUCCGUUGGCGUAAUGGUAAUGCGUUUCCCUGCUAAGGAGAACACUGCGGGUUCGAGUCCCGUUCGGAACG as the variant, how does the yeast fitness read?
Answer: 0.574

Question: Which yeast fitness does the source give for GUUCCGUUGGCGUAAUGGUAAUGCGUCUCCGUCCUAAGGAGAAGACUGUGGGUUCGAGUCCCGUGCGGAACG here?
Answer: ≤ 0.5

Question: For GUUCCGUUGGCGUAAUGGUAAUGGGUCUCGCUCCUAAGGUGAAGACUGCGGGUUCGAGUCCCGUACGGAACG, which yeast fitness is on record?
Answer: ≤ 0.5

Question: With GUUCCGUUGGCGUAAUGGUAAUGGGUCUCCCUCCCAAGGAGAAGACUGCGGGUUCCAGUCCCGAACGGAACG as the variant, how does the yeast fitness read?
Answer: ≤ 0.5

Question: For GUUCCGUUGGCGUAAUGGUAAUGCGUCUCCCUGCUAAGGAGAAGACUGCGGGUUCGAGUCCCGUACGGAACG, which yeast fitness is on record?
Answer: 0.551

Question: Which yeast fitness does the source give for GUUCCGUUGGCGUAAUGGUAAUGCGUCUCCCUCCUAAGGAGAAGACUGCGGGUUCGAGUCCCGUACGGUACG here?
Answer: 0.799

Question: For GUUCCGUUGGCGUAAUGGUAAUGCGUCUACCUCCUGAGGAGAAGUCUGCGGGUUCGAGUCCCGUACGGAACG, which yeast fitness is on record?
Answer: ≤ 0.5

Question: For GUUCCGUUGGCGUAAUGGUAAUGUGUCUCCCUUCUAAGGUGAAGACUGCGGGUUCGAGUCCCGUACGGAACG, which yeast fitness is on record?
Answer: ≤ 0.5

Question: With GUUCCGUUGGCGUAAUGGUAAUGCGUCUCACUCCUAAGGAGCAGACUGCGGGUUCGAAUCCCGUACGGAACG as the variant, how does the yeast fitness read?
Answer: ≤ 0.5

Question: For GUUCCGUUGGCGUAAUGGUAAUGCGUCUCCCUGCUAAGGAGAAGACUGCGGGUUCGAGUCCCGUGCGGAACG, which yeast fitness is on record?
Answer: ≤ 0.5

Question: With GUUCCGUUGGCGUAAUGGUAAUGGGUCUCCCUCCUAAGGAGAAGACUGCGGGUUUGAGUCCCGUACGGAACG as the variant, how does the yeast fitness read?
Answer: ≤ 0.5

Question: Which yeast fitness does the source give for GUUCCGUUGGCGUAAUGGUAAUGCGUUUCCCUCCUAAGGAGAAGACUGCGGGUUCGAGUCCCGUACGGACCG here?
Answer: 0.599

Question: Which yeast fitness does the source give for GUUCCGUUGGCGUAAUGGUAAUGCGUCUCCCUCCUAAGGAGAAGACUGCGGGUUCGAGUCCCGUUCGGAUCG here?
Answer: 0.628

Question: With GUUCCGUUGGCGUAAUGGUAAUGCGUCUCUCUUCUAAGGAGAAGCCUGCGGGUUCGAGUCCCGUACGGAACG as the variant, how does the yeast fitness read?
Answer: 0.548

Question: Which yeast fitness does the source give for GUUCCGUUGGCGUAAUGGUAAUGCGUCUCCCUCCUAAGGUGAAGACUGCGGGUUCGAGUCCCGAACGGAACG here?
Answer: ≤ 0.5

Question: For GUUCCGUUGGCGUAAUGGUAAUGCGUCUCCCUCCUAAGGAGGAGACUGCGGGUCGGAGUCCCGUACGGAUCG, which yeast fitness is on record?
Answer: ≤ 0.5

Question: For GUUCCGUUGGCGUAAUGGUAAUGCGUCUUCCUCCUAAGGAGAAGACUGCGGGUUCGAGUCCCGUACGGAACG, which yeast fitness is on record?
Answer: 0.821

Question: For GUUCCGUUGGCGUAAUGGUAAUGCGUGUCCCUCCUAAGGAGAAGACUGCGGGUUCGAGUCCCGUACGGUACG, which yeast fitness is on record?
Answer: 0.508

Question: Which yeast fitness does the source give for GUUCCGUUGGCGUAAUGGUAAUGCGUCUCCGUCCUAAGGAGAAGACUGCGAGUUCGAGUCCCGUACGGAACG here?
Answer: 0.563

Question: For GUUCCGUUGGCGUAAUGGUAAUGCGUCUACCUCCUAAGGAGAAGACCGCGGGUUCGAGUCCCGUACGACACG, which yeast fitness is on record?
Answer: ≤ 0.5

Question: For GUUCCGUUGGCGUAAUGGUAAUGCGUCUCGCUCCUAAGGAGAAGACUGCAGGUUCGAGUCCCGUACGGAACG, which yeast fitness is on record?
Answer: ≤ 0.5

Question: For GUUCCGUUGGCGUAAUGGUAAUGCGUAUCCCUCCUAAGGAGAAGAAUGCGGGUUCGAGUCCCGUACGGAACG, which yeast fitness is on record?
Answer: 0.66

Question: For GUUCCGUUGGCGUAAUGGUAAUGCGUUUCCCACCUAAGGAGAAGACUGCGGGUUCGAGUCCCGUAUCGAACG, which yeast fitness is on record?
Answer: ≤ 0.5
